High-throughput results from PubChem BioAssay.
GalR3 antag: GalR3 antagonists in HEK293 cells, primary screen, cell-based, fluorescence readout. Galanin receptor type 3 (Homo sapiens), O60755. 0.44% of 360,000 active. inhibition, % at 3 µM. HEK293 GalR3-CNG cAMP membrane potential fluorescence; galR3 body fused to GalR1 C-terminus;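 active = inhibition above the screen-wide average plus 3 SD, cut at about 13% in these data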;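 also: forskolin and galanin both at EC90 stimulate the cells; cAMP rise reported by CNG channel membrane potential dye signal; 0% = forskolin plus galanin with DMSO and 100% = forskolin alone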
Target sequence (O60755 1-299 limits assumed): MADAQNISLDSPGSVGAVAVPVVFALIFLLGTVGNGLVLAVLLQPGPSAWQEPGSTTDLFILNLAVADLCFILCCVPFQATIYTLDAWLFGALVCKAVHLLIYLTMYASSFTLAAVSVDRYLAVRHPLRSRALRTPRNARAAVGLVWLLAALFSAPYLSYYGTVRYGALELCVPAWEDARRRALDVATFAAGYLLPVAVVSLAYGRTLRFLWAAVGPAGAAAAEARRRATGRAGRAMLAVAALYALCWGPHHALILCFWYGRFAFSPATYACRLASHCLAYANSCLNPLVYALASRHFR
NR2E3 ag-1: inhibitors of NR2E3-RetCOR corepressor binding, primary screen, NR2E3 agonist project, biochemical, TR-FRET, GST-NR2E3, biotin-RetCOR | 1536-well | Photoreceptor-specific nuclear receptor (Homo sapiens), Q9Y5X4 | 0.12% of 320,000 active | inhibition of corepressor binding, % at 4.78 µM;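 active = percent inhibition above the cutoff of mean plus 3 SD of all tested compounds, set per screening campaign, cut at about 20% in these data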;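 also: 0% = DMSO wells and 100% = biotin wells as full block of FRET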
Target sequence (Q9Y5X4 whole entry, looked up): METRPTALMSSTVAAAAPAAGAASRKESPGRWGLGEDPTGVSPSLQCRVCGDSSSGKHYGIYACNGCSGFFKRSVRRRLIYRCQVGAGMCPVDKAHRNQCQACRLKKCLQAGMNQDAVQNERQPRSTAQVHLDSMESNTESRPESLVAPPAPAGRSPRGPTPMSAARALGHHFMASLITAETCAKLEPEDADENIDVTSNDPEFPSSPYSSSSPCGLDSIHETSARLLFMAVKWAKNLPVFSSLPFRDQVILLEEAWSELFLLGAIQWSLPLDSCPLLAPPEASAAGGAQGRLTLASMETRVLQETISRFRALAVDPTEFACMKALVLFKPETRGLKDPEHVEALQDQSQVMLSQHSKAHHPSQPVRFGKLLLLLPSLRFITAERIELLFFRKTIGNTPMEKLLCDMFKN
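Test system – NR2E3–RetCOR corepressor complex · Quantity – NR2E3 fusion 1.35 nM · Buffer or medium – Tris pH 7.5 · Incubation – Compound–protein incubation for 5 h at 4 °C · Technique – TR-FRET, Eu(K)-anti-GST donor, streptavidin-D2 acceptor, ex 340, em 617/671 nm · Evaluation – percent inhibition of 671/617 nm emission ratio versus biotin and DMSO controls · Plate – 1536-well format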
SMARCA2 act: SMARCA2 (BRM) function activators, primary screen, cell-based, luminescence, high throughput; MG213 cells, MMTV-luciferase reporter, dexamethasone, overnight; activation, % at 9.1 µM; AID 652017, 2013; 1% of 370,000 active; in the data active = activation above about 7.8%;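 also: 0% = vehicle wells and 100% = reference activator wells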
NR2F2 inh: NR2F2 transcriptional activity inhibitors, primary screen, cell-based, luciferase reporter, HEK293T, luminescence | HEK293T NGFI-A luciferase reporter | inhibition, % at 8.6 µM | 0.7% of 370,000 active;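 active = inhibition above a per-plate cutoff, mean inhibition of test wells between control levels plus 3 SD, cut at about 38% in these data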;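 also: cells cotransfected with COUP-TFII expression vector driving the NGFI-A reporter; 0% = median of COUP-TF2 test wells and 100% = reporter-only cells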
NR2E3 ag-2: NR2E3 agonists in two-hybrid cells, primary screen, cell-based, luminescence, CHO-S, Gal4-NCOR/VP16-NR2E3; 0.35% of 360,000 active; luciferase; inhibition of corepressor binding, % at 3.98 µM; Photoreceptor-specific nuclear receptor (Homo sapiens), Q9Y5X4; AID 602229, 2012;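 active = inhibition above the mean of all tested compounds plus 3 SD, cut at about 70% in these data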;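 also: 0% = DMSO with NR2E3 transfected cells and 100% = cells lacking NR2E3 construct; higher means lower luciferase signal from less NR2E3 corepressor binding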
NR2E3 ag conf: NR2E3 agonist confirmation in cells, cell-based, luminescence, CHO-S two-hybrid; inhibition, % at 3.98 µM; shares compounds with NR2E3 ag-2; AID 624378, 2012; CHO-S mammalian two-hybrid NR2E3-NCOR, luciferase luminescence; 51% of 2,300 active;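 active = average inhibition above a cutoff equal to the mean inhibition of all tested compounds plus one SD, cut at about 70% in these data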;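 also: 0% = DMSO in NR2E3 cells and 100% = DMSO in cells lacking NR2E3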
GAL4-VP16 luc: GAL4-VP16 reporter modulators, confirmation, counter-screen for NR2E3 agonist project, cell-based, luminescence, CHO-S, high throughput. inhibition, % at 3.98 µM. 29% of 2,300 active. shares compounds with NR2E3 ag-2. CHO-S GAL4-VP16 luciferase reporter;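 active = mean inhibition above a cutoff equal to the average over all tested compounds plus one standard deviation, cut at about 70% in these data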;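 also: luciferase from a UAS reporter driven by GAL4-VP16 transactivation; 0% = DMSO with VP16-transfected cells and 100% = DMSO with cells lacking VP16; higher means less reporter light so more repression of VP16 activity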
GalR3 conf: GalR3 antagonist hit confirmation, cell-based, fluorescence, triplicate | shares compounds with GalR3 antag | HEK293 GalR3 CNG cAMP biosensor, membrane potential fluorescence; galR3 fused to GalR1 carboxy tail; challenged with forskolin and galanin at EC90 | inhibition, % at 3 µM | 59% of 1,600 active | AID 652245, 2013;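 active = inhibition above the primary screen's cutoff, the mean inhibition of all screened compounds plus 3 SD, cut at about 13% in these data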;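 also: 0% = forskolin plus galanin and 100% = forskolin alone with DMSO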
CNG parental: nonspecific cAMP agonists in parental HEK-CNG cells, counter-screen for GalR3 antagonist project, cell-based, fluorescence, high throughput. HEK293-CNG parental cells, cAMP membrane potential fluorescence; normalised: DMSO wells 0%, forskolin wells 100%. activation, % at 3 µM. shares compounds with GalR3 antag. 10% of 1,600 active; in the data active = activation above about 1.3%
Gal4-VP16 ctr: Gal4-VP16 luciferase reporter inhibitors, counter-screen for COUP-TFII antagonist project, cell-based, luminescence, HEK293; shares compounds with NR2F2 inh; inhibition, % at 8.5 µM; 25% of 2,500 active; in the data active = inhibition above about 13%
COUP-TFII conf: NR2F2 transcriptional activity inhibitors, confirmation, cell-based, luciferase reporter, HEK293, triplicate; shares compounds with NR2F2 inh; HEK293 NGFI-A luciferase reporter, luminescence; inhibition, % at 8.5 µM; 45% of 2,500 active; AID 687008, 2013;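 active = mean inhibition over three repeats above a set limit taken from the earlier primary screen, cut at about 38% in these data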;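 also: 100% = cells given the luciferase reporter alone without the COUP-TF2 vector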
* = called active by the depositor; . = no result given. Only some compounds are listed: those with a hit (about 2.2% of all), similar ones and a draw of the others.

SMILES	GalR3 antag	NR2E3 ag-1	SMARCA2 act	NR2F2 inh	NR2E3 ag-2	NR2E3 ag conf	GAL4-VP16 luc	Gal4-VP16 ctr	COUP-TFII conf	others
CNc1nc2c(c(=O)n(C)c(=O)n2C)n1Cc1ccccc1	-8	2	-7	41*	56	15	28	-3	21
CNC(=O)[C@@H](NC(=O)[C@H](CC(C)C)[C@H](O)C(=O)NO)C(C)(C)C	.	.	-9	27	.	.	.	.	.
COc1ccccc1CCn1cnc(-c2cccc(F)c2)c1CC(C)C	-8	.	-8	26	.	.	.	.	.
Cc1ccc2cc3cc(C(=O)NCc4ccco4)oc3nc2c1	-5	-1	4	-14	52	16	10	.	.
COc1ccc(CNc2ncnc3c2[nH]c2ccccc23)cc1	-8	1	-6	45*	57	89*	72*	0	35
Cc1ccc(OCCN2CCN(c3ncnc4sc(C)c(C)c34)CC2)cc1	101*	2	-6	73*	92*	98*	93*	-2	61*	GalR3 conf=104*;CNG parental=0
CCOC(=O)CNC(=O)c1sc(NC(=O)c2ccccc2)nc1C	-2	-1	0	-8	49	3	-21	.	.
O=C(Nc1cccc([N+](=O)[O-])c1)c1cc2ccccc2cc1O	62*	6	-10	63*	85*	99*	69	-135	2	GalR3 conf=74*;CNG parental=1
O=C(c1cc(COc2cccc3cnccc23)on1)N1CCCC(CCCO)C1 (centres undefined)	97*	0	-4	71*	110*	99*	93*	11	76*	GalR3 conf=104*;CNG parental=0
Cc1cccc(-c2cccc3c4c([nH]c23)[C@@H]2C[C@H](N(C)C(=O)OCc3ccccc3)[C@H]([C@H](C)O)CN2CC4)c1	.	.	-5	25	.	.	.	.	.
Nc1cc2c(cc1Cl)-c1ccc([N+](=O)[O-])cc1C2=NO	-8	.	-5	-17	54	25	-11	.	.
Nc1ccc(-c2cc3ccccc3oc2=O)cc1	-11	-1	-10	88*	52	58	51	81*	80*
C(=Cc1cnc2ccccc2n1)c1ccc2c(c1)OCO2	-3	.	-5	52*	52	37	-3	65*	79*
CC(C)(C)C(=O)COC(=O)c1ccc(N)c([N+](=O)[O-])c1	-2	0	-3	8	-3	.	.	.	.
CN(Cc1ccccc1)C(=O)OCc1cn(Cc2cccc(F)c2F)nn1	.	.	-2	5	.	.	.	.	.
CCCN1CCN(C(=O)c2cc(COc3ccc4ncccc4c3)on2)CC1	-10	2	-6	31	61	44	68	.	.
COc1cc(C(O)c2nc(-c3ccc(N(C)C)cc3)cs2)ccc1F (centres undefined)	.	.	.	.	50	33	42	.	.
CC(C)Cc1ccc(C(C)C(=O)Nc2ccccc2O)cc1 (centres undefined)	-1	2	-6	49*	83*	94*	82*	7	50*
Cc1nn(C)c(Cl)c1NC(=O)OCc1ccc(Cl)cc1Cl	96*	2	-7	53*	67	91*	67	4	32	GalR3 conf=21*;CNG parental=0
O=C(Cn1c(=O)c2cccn2c2cccnc21)NCCCN1CCN(c2ccc(Cl)cc2)CC1	.	.	.	-3	.	.	.	.	.
Cc1ccc(S(=O)(=O)N2CCN(c3ncnc4sccc34)CC2)cc1C	-4	.	-6	43*	105*	91*	79*	-3	24
Cc1ccc(-c2nc(CS(=O)CC(=O)N3CCN(c4ccc(F)cc4)CC3)c(C)o2)cc1 (centres undefined)	-8	3	-1	20	53	29	40	.	.
C=CCC1(CC=C)CCCN1C(=O)c1cc(COc2cncc(Cl)c2)on1	45*	0	-3	48*	90*	87*	69	-14	29	GalR3 conf=62*;CNG parental=1
C[C@H](O)[C@@H]1CN2CCc3c([nH]c4cccc(-c5ccc6c(c5)OCO6)c34)[C@@H]2C[C@@H]1N(C)C(=O)c1ccco1	.	.	-2	8	.	.	.	.	.
c1ccc2[nH]c(N3CCOCC3)nc2c1	-4	-2	-1	-2	4	.	.	.	.
CC(C)(C)c1ccc(CC(=O)N2CCC2(C)C(=O)Nc2cnc3ccccc3c2)cc1 (centres undefined)	-8	.	-10	41*	67	66	48	-5	12
O=C(NCc1cccc(Cl)c1)c1cc(COc2ccc3ncccc3c2)on1	-3	-4	-7	68*	76*	95*	79*	0	55*
COC(=O)Cc1ccc(NC(=O)c2ccc(C(C)(C)C)cc2)cc1	11	0	-11	95*	56	58	49	83*	93*
COc1ccc(OC)c(Cc2nnc(CCC(=O)N3CCCCC3)o2)c1	0	-2	1	-32	-32	.	.	.	.
